{"data": "Experimental data pooled from the literature", "PBK": "Lymphokine-activated killer T-cell-originated protein kinase (PBK, Homo sapiens, UniProt Q96KB5)", "BRD7": "Bromodomain-containing protein 7 (BRD7, Homo sapiens, UniProt Q9NPI1)", "SIRT6": "NAD-dependent protein deacylase sirtuin-6 (SIRT6, Homo sapiens, UniProt Q8N6T7)", "ALK C1156Y": "ALK tyrosine kinase receptor (ALK, Homo sapiens, UniProt Q9UM73, C1156Y)", "VRK1": "Serine/threonine-protein kinase VRK1 (VRK1, Homo sapiens, UniProt Q99986)"}
{"SMILES": "N#CC1c2c([nH]c3c(Cl)c(Cl)ccc23)C(=O)NC12CCCCC2 (racemic)", "target": "PBK", "assay": "thermal stability, DSF", "setting": "10 µM", "measurement": "ΔTm", "value": "0.8 °C"}
{"SMILES": "Oc1ccc(-c2nc(-c3ccncc3)c(-c3ccc(F)cc3)[nH]2)cc1", "target": "BRD7", "assay": "thermal stability, DSF", "setting": "10 µM", "measurement": "ΔTm", "value": "1.3 °C"}
{"SMILES": "Nc1nonc1-n1cc(C(=O)N/N=C/c2cccc([N+](=O)[O-])c2O)nn1", "target": "SIRT6", "assay": "enzyme activity, inhibitor, fluorescence", "setting": "100 µM", "measurement": "remaining activity", "value": "41.4%"}
{"SMILES": "Cn1c2c(c3ccc(Cl)c(Cl)c31)C(C#N)C1(CCNCC1)NC2=O (racemic)", "target": "PBK", "assay": "thermal stability, DSF", "setting": "10 µM", "measurement": "ΔTm", "value": "-0.9 °C"}
{"SMILES": "Cc1cccc(Sc2ccc(CONC(=O)c3ccc(C(N)=O)cc3)cc2C(F)(F)F)c1", "target": "SIRT6", "assay": "enzyme activity, inhibitor, fluorescence", "setting": "100 µM", "measurement": "inhibition", "value": "100%"}
{"SMILES": "Nc1nonc1-n1cc(C(=O)N/N=C/c2ccco2)nn1", "target": "SIRT6", "assay": "enzyme activity, inhibitor, fluorescence", "setting": "100 µM", "measurement": "remaining activity", "value": "40.9%"}
{"SMILES": "Nc1ncnc2occ(-c3ccc(NC(=O)Nc4cc(C(F)(F)F)ccc4F)cc3)c12", "target": "ALK C1156Y", "assay": "cell-free assay", "setting": "20 µM", "measurement": "remaining signal", "value": "1.1%"}
{"SMILES": "Cn1c2c(c3ccc(Cl)c(Cl)c31)C(C#N)C1(CCCC1)NC2=O (centres unmarked)", "target": "VRK1", "assay": "thermal stability, DSF", "setting": "10 µM", "measurement": "ΔTm", "value": "0 °C"}
{"SMILES": "COc1ccc(Sc2ccc(CONC(=O)c3ccc(C(N)=O)cc3)cc2C(F)(F)F)cc1", "target": "SIRT6", "assay": "enzyme activity, inhibitor, fluorescence", "setting": "100 µM", "measurement": "inhibition", "value": "97.4%"}
{"SMILES": "Cn1c2c(c3ccccc31)C(C#N)C(C)(C)NC2=O (centres unmarked)", "target": "VRK1", "assay": "thermal stability, DSF", "setting": "10 µM", "measurement": "ΔTm", "value": "-0.1 °C"}
{"SMILES": "O=C(Nc1ccc(S(=O)(=O)N2CCC(Cl)CC2)cc1)c1ccc([N+](=O)[O-])o1", "target": "Voltage-dependent N-type calcium channel subunit alpha-1B (Cacna1b, Rattus norvegicus, UniProt Q02294)", "assay": "cell-free assay", "setting": "10 µM", "measurement": "inhibition", "value": "18%"}
{"SMILES": "Cc1cnc(Nc2ccc(OCCN3CCCC3)cc2)nc1Nc1cccc(S(=O)(=O)NC(C)(C)C)c1", "target": "BRD7", "assay": "thermal stability, DSF", "setting": "10 µM", "measurement": "ΔTm", "value": "0.22 °C"}
{"SMILES": "Cc1cc2c(cc1N1C(=O)c3cccc4c(Cl)ccc(c34)C1=O)n(C)c(=O)n2C", "target": "BRD7", "assay": "thermal stability, DSF", "setting": "10 µM", "measurement": "ΔTm", "value": "2.3 °C"}
{"SMILES": "Nc1nonc1-n1cc(C(=O)N/N=C/c2cccnc2)nn1", "target": "SIRT6", "assay": "enzyme activity, inhibitor, fluorescence", "setting": "100 µM", "measurement": "remaining activity", "value": "26%"}
{"SMILES": "Cn1c2c(c3ccc(Cl)c(Cl)c31)C(C#N)C(C)(C)NC2=O (centres unmarked)", "target": "PBK", "assay": "thermal stability, DSF", "setting": "10 µM", "measurement": "ΔTm", "value": "-0.6 °C"}
{"SMILES": "Cc1ccc(C(=O)NCc2ccsc2)cc1C#Cc1cn(C(C)C)c2ncnc(N)c12", "target": "[Pyruvate dehydrogenase (acetyl-transferring)] kinase isozyme 4, mitochondrial (PDK4, Homo sapiens, UniProt Q16654)", "assay": "enzyme activity, inhibitor", "setting": "1 µM", "measurement": "activity vs control", "value": "119%"}
{"SMILES": "Nc1nonc1-n1cc(C(=O)N/N=C/c2ccc([N+](=O)[O-])cc2)nn1", "target": "SIRT6", "assay": "enzyme activity, inhibitor, fluorescence", "setting": "100 µM", "measurement": "remaining activity", "value": "24.8%"}
{"SMILES": "Cc1ccc(C(=O)Nc2ccc(CN3CCN(C)CC3)c(C(F)(F)F)c2)cc1C#Cc1cnc2cccnn12", "target": "Mitogen-activated protein kinase 6 (MAPK6, Homo sapiens, UniProt Q16659)", "assay": "enzyme activity, inhibitor", "setting": "23.5 nM", "measurement": "remaining activity", "value": "100%"}
{"SMILES": "NC(=O)c1ccc(C(=O)NOCc2ccc(Sc3ccc(F)cc3)c(C(F)(F)F)c2)cc1", "target": "SIRT6", "assay": "enzyme activity, inhibitor, fluorescence", "setting": "100 µM", "measurement": "inhibition", "value": "90.2%"}
{"SMILES": "Nc1nonc1-n1cc(C(=O)N/N=C/c2ccc(O)cc2)nn1", "target": "SIRT6", "assay": "enzyme activity, inhibitor, fluorescence", "setting": "100 µM", "measurement": "remaining activity", "value": "34.5%"}
{"SMILES": "Cn1c2c(Cl)c(Cl)ccc2c2cc[nH]c(=O)c21", "target": "PBK", "assay": "thermal stability, DSF", "setting": "10 µM", "measurement": "ΔTm", "value": "-0.6 °C"}
{"SMILES": "CCCOc1ccc(OC)c(F)c1C(=O)c1ccc(C(=O)N[C@@H]2CNC[C@H]2NC(=O)c2ccc3[nH]ncc3c2)cc1", "target": "Angiopoietin-1 receptor (TEK, Homo sapiens, UniProt Q02763, Y897S)", "assay": "enzyme activity, inhibitor", "setting": "10 µM", "measurement": "remaining activity", "value": "47%"}
{"SMILES": "Cc1cc(NC(=O)c2cccc3cc(-c4cccc5[nH]nc(N)c45)ccc23)ccc1F", "target": "Angiopoietin-1 receptor (TEK, Homo sapiens, UniProt Q02763)", "assay": "enzyme activity, inhibitor", "setting": "0.1 µM", "measurement": "activity vs control", "value": "96%"}
{"SMILES": "Cc1cnc(NC2CCOCC2)nc1-n1cnc(C(=O)NC(CN)c2cc(F)cc(Cl)c2)c1 (centres unmarked)", "target": "Angiopoietin-1 receptor (TEK, Homo sapiens, UniProt Q02763, R849W)", "assay": "enzyme activity, inhibitor, radiometric", "setting": "1 µM", "measurement": "remaining activity", "value": "100%"}
{"SMILES": "NC(=O)c1ccc(C(=O)NOCc2cccc(Br)c2)cc1", "target": "SIRT6", "assay": "enzyme activity, inhibitor, fluorescence", "setting": "100 µM", "measurement": "inhibition", "value": "82.3%"}
{"SMILES": "CC/C(=N\\NC(=O)NCc1cccc(O)c1)c1ccc(O)c(C)c1O", "target": "ALK C1156Y", "assay": "enzyme activity, inhibitor", "setting": "0.1 µM", "measurement": "inhibition", "value": "2.3%"}
{"SMILES": "CC(C)(O)c1cn(-c2ccc(-c3cccc(S(C)(=O)=O)c3)cc2)c(C(C)(C)c2ccccc2Cl)n1", "target": "Oxysterols receptor LXR-beta (NR1H2, Homo sapiens, UniProt P55055)", "assay": "reporter gene, agonist", "system": "CV-1", "measurement": "Emax", "value": "72%"}
{"SMILES": "NC(=O)c1ccc(C(=O)NOCc2ccc(Sc3ccc(N)cc3)c(C(F)(F)F)c2)cc1", "target": "SIRT6", "assay": "enzyme activity, inhibitor, fluorescence", "setting": "100 µM", "measurement": "inhibition", "value": "97.3%"}
{"SMILES": "Nc1nonc1-n1cc(C(=O)N/N=C/c2ccc(F)cc2)nn1", "target": "SIRT6", "assay": "enzyme activity, inhibitor, fluorescence", "setting": "100 µM", "measurement": "remaining activity", "value": "43%"}
{"SMILES": "CNC(=O)c1ccc(C(=O)NOCc2ccc(C(F)(F)F)cc2)cc1", "target": "SIRT6", "assay": "enzyme activity, inhibitor, fluorescence", "setting": "100 µM", "measurement": "inhibition", "value": "35.3%"}
{"SMILES": "CCC1(CC)NC(=O)c2c(c3ccc(Cl)c(Cl)c3n2C)C1C#N (centres unmarked)", "target": "VRK1", "assay": "thermal stability, DSF", "setting": "10 µM", "measurement": "ΔTm", "value": "0 °C"}
{"SMILES": "NC(=O)c1ccc(C(=O)NOCc2ccc(C(F)(F)F)c(Cl)c2)cc1", "target": "SIRT6", "assay": "enzyme activity, inhibitor, fluorescence", "setting": "100 µM", "measurement": "inhibition", "value": "90.4%"}
{"SMILES": "Nc1nonc1-n1cc(C(=O)N/N=C/c2ccc(C(F)(F)F)cc2[N+](=O)[O-])nn1", "target": "SIRT6", "assay": "enzyme activity, inhibitor, fluorescence", "setting": "100 µM", "measurement": "remaining activity", "value": "24.9%"}
{"SMILES": "NCCc1ccc(C(=O)NOCc2ccc(C(F)(F)F)cc2)cc1", "target": "SIRT6", "assay": "enzyme activity, inhibitor, fluorescence", "setting": "100 µM", "measurement": "inhibition", "value": "88.4%"}
{"SMILES": "Cn1c2c(Cl)c(Cl)ccc2c2cc(N)[nH]c(=O)c21", "target": "VRK1", "assay": "thermal stability, DSF", "setting": "10 µM", "measurement": "ΔTm", "value": "1.3 °C"}
